Screening results (PubChem)
In the library only some 1.9% were active in any assay of this set; here they are far more common.
M5 antag: CHRM5 antagonism in calcium assay. P08912. CHO-hM5 cells, Fluo-8 calcium fluorescence, ACh EC80. inhibition, % at 3 µM. actives 0.59% (n = 360,000);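 active = inhibition above a per-plate cutoff, the mean of that plate's test compounds plus 3 SD, cut at about 27% in these data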
CHRM4 PAM: positive allosteric modulators of human muscarinic M4 receptor | P08173 | CHO-K1 hM4/Gqi5, Fluo-8 calcium fluorescence, ACh EC20; 0% = ACh EC20, 100% = maximal ACh | activation, % at 3 µM | actives 0.4% (n = 360,000) | AID 624126;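 active = activation above its plate's cutoff, the mean activation of sample wells plus 3 SD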
Target sequence (P08173 whole entry, looked up): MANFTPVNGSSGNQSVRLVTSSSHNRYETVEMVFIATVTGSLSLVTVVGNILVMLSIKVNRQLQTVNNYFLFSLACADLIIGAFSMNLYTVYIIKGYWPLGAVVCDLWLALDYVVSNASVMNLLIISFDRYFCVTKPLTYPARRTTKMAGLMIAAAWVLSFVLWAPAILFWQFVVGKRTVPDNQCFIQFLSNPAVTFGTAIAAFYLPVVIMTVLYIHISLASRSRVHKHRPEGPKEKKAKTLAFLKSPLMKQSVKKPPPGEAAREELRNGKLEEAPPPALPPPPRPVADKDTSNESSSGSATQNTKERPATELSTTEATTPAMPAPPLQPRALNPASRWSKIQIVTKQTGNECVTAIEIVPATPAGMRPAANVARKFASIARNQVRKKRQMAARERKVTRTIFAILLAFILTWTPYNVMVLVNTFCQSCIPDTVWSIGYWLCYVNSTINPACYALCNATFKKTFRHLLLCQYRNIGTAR
M4 antag: antagonists of human muscarinic M4 receptor (CHRM4). inhibition, % at 3 µM. CHO-hM4 cells, ACh EC80, Fluo-8 calcium fluorescence. P08173. actives 0.73% (n = 360,000);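 active = inhibition above its plate's cutoff, the mean inhibition of sample wells plus 3 SD, cut at about 27% in these data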
CHRM5 PAM: positive allosteric modulators of human muscarinic M5 receptor; CHO-K1 hM5, Fluo-8 calcium, ACh EC20 PAM; 0% = ACh EC20, 100% = ACh EC100; activation, % at 3 µM; actives 0.3% (n = 360,000); AID 624038;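 active = activation above the run cutoff, the mean activation of all test compounds plus 3 SD, cut at about 18% in these data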
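system = human M5 receptor in CHO-K1 cells | compound = one concentration, 3 µM final (nominal) | schedule = Post-acetylcholine fluorescence recording 140 s | signal = Fluo-8 calcium dye fluorescence, kinetic read | benchmarks = low control EC20 acetylcholine (0%), high control EC100 acetylcholine (100%) | repeats = singlicate, one well per test compound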
CHRM5 agonist: agonists of human muscarinic M5 receptor (CHRM5); P08912; CHO-K1 hM5 cells, Fluo-8 calcium fluorescence; 0% DMSO wells, 100% maximal acetylcholine response; activation, % at 3 µM; actives 0.19% (n = 360,000); AID 624037;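 active = activation above the run's mean over test compounds plus 3 SD, cut at about 23% in these data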;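 also: signal is peak over basal fluorescence ratio across the kinetic read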
CHRM4 agonist: agonists of human muscarinic M4 receptor (CHRM4); P08173; CHO-K1 hM4/Gqi5, Fluo-8 calcium fluorescence; vehicle 0%, full acetylcholine response 100%; activation, % at 3 µM; actives 0.14% (n = 360,000);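 active = activation above the run mean over all test wells plus 3 SD, cut at about 32% in these data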;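 also: peak over basal fluorescence ratio per well then scaled between controls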
A number is an active result; 0 = inactive.

SMILES | M5 antag | CHRM4 PAM | M4 antag | CHRM5 PAM | CHRM5 agonist | CHRM4 agonist
CC1CN(S(=O)(=O)c2cccc3nsnc23)CC(C)O1 (stereo not drawn) | 0 | 0 | 27 | 0 | 0 | 0
Nc1cc(S(=O)(=O)N2CCOCC2)ccc1Oc1cccc(Br)c1 | 0 | 0 | 0 | 0 | 0 | 0
CCN(CC#CCC1(O)c2ccccc2-c2ccccc21)C(C)C | 39 | 0 | 35 | 0 | 0 | 0
CSC(=Nc1ccccc1)N=C(SCc1ccccc1)N(C)C | 0 | 0 | 46 | 0 | 0 | 0
O=C(C=Cc1cccs1)c1ccccc1 | 0 | 0 | 0 | 0 | 0 | 0
FC(F)(F)c1ccc(-c2cccc3c2C2CC3CCN2C(=S)NCCc2ccccc2)cc1 (stereo not drawn) | 0 | 0 | 0 | 0 | 0 | 0
CCCNC(=O)C1(CC2CC(c3ccccc3)=NO2)CCN(C(=O)C2CCCC2)CC1 (stereo not drawn) | 0 | 0 | 0 | 0 | 0 | 0
O=C(COc1ncnc2ccc(Br)cc12)NC1CCCC1 | 0 | 25 | 0 | 0 | 0 | 0
O=C(N/N=C/c1ccco1)c1cccc([N+](=O)[O-])c1 | 0 | 27.6 | 0 | 0 | 0 | 0
N#CCN(C(=O)CSc1nnc(C2CC2)n1C1CC1)c1ccccc1 | 0 | 0 | 0 | 0 | 0 | 0
CCn1c(=Nc2ccc(N3CCOCC3)cc2)ccc2ccccc21 | 67 | 0 | 0 | 0 | 0 | 0
COc1ccccc1CN1CCC(CNS(=O)(=O)c2cc(-c3cc(C)no3)ccc2OC)CC1 | 0 | 0 | 32 | 0 | 0 | 0
O=C(CNC(=O)c1cc(S(=O)(=O)N2CCCCC2)ccc1N1CCOCC1)Nc1ccc(F)c(F)c1 | 0 | 0 | 0 | 0 | 0 | 0
COc1cccc2c1OCC/C2=N\NC(=O)COc1ccccc1C | 0 | 23.3 | 0 | 0 | 0 | 0
O=C(CCn1cnc(-c2ccccc2)c1-c1ccccc1)N/N=C/c1ccc(O)cc1 | 0 | 0 | 0 | 0 | 0 | 0
CCOc1ccc(N(CC(=O)NC2CCCCC2)C(=O)Cn2nnc(-c3ccc(C)o3)n2)cc1 | 0 | 0 | 0 | 0 | 0 | 0
O=C(COC(=O)C1(c2ccccc2)CCCC1)N1CCNC1=O | 0 | 0 | 0 | 0 | 0 | 0
CN1CCC(Oc2ccccc2Sc2ccccc2)CC1 | 78.3 | 0 | 73.8 | 0 | 0 | 0
Cc1nn(CC(=O)NC(C)C(C)C)c(C)c1S(=O)(=O)N1CCCCC1 (stereo not drawn) | 0 | 0 | 0 | 0 | 0 | 0
CN(C(=O)COC(=O)CNC(=O)c1ccccc1F)C1CCCCC1 | 0 | 23.2 | 0 | 0 | 0 | 0
C#CCOCCOCCOCCNc1nc(N2CCN(C(=O)[C@H](CCC(=O)O)n3cc([C@@H](N)[C@H](C)CC)nn3)CC2)nc(N2CCN(C(=O)[C@H](CCC(=O)O)n3cc([C@@H](N)CC(N)=O)nn3)CC2)n1 | 0 | 0 | 0 | 0 | 0 | 0
O=C(Nc1nc2c(F)cc(F)cc2s1)c1ccc([N+](=O)[O-])o1 | 0 | 0 | 0 | 0 | 0 | 0
O=C(c1ccc(C#CC2(O)CCCCC2)cc1)N1CCN(Cc2ccccc2)CC1 | 0 | 0 | 0 | 0 | 0 | 0
COCCNC(=O)C(c1ccc(F)cc1)N(C(=O)CCC(=O)Nc1ccccn1)c1ccc(C)cc1 (stereo not drawn) | 29 | 30 | 0 | 0 | 0 | 0
Clc1cccc2c1Sc1ccccc1CC2N1CCNCC1 (stereo not drawn) | 78 | 0 | 68 | 0 | 0 | 0
SMILES | M5 antag | CHRM4 PAM | M4 antag | CHRM5 PAM | CHRM5 agonist | CHRM4 agonist
CCc1c(C)nc(SCC(=O)c2cccs2)c(C#N)c1C | 0 | 80 | 39 | 0 | 0 | 0
Cn1c(=O)n(C)c2cc([N+](=O)[O-])c(N3CCN(CCO)CC3)cc21 | 0 | 0 | 0 | 0 | 0 | 0
O=C(Nc1ccc(Cl)cc1)Nc1nnc(CSc2ccc(Cl)cc2)s1 | 0 | 0 | 0 | 0 | 0 | 0
c1ccc(C(Cc2nc(-c3ccncc3)no2)c2ccccc2)cc1 | 30.7 | 0 | 0 | 0 | 0 | 0
COc1cc(OC)cc(OC2(C)CCN(Cc3ccc(OC(C)C)cc3)C2)c1 (stereo not drawn) | 0 | 0 | 53 | 0 | 0 | 0
COc1ccc(C(CNc2ncnc3sc(C)c(C)c23)N(C)C)cc1 (stereo not drawn) | 0 | 0 | 0 | 0 | 0 | 0
